From ChEMBL document CHEMBL1153104, “Synthesis and structural optimization of multiple H-bonding region of diarylalkyl (thio)amides as novel TRPV1 antagonists” (Bioorg Med Chem, 2009)

Molecular target: Transient receptor potential cation channel subfamily V member 1 (Rattus norvegicus, UniProt O35433)
Assay: Antagonist activity at TRPV1 in Sprague-Dawley rat DRG neurons assessed as inhibition of capsaicin-induced [45]Ca2+ uptake
Format: functional
Procedure, shortened: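 Neonatal rat DRG neurons from all spinal levels were dissociated with collagenase/trypsin, then grown 3 days on poly-D-ornithine (1500–1700 neurons/well) in DME/F12 with 10% horse serum and C6-conditioned medium, with cytosine arabinoside for the first 2 days. Cells were exposed to ⁴⁵Ca²⁺, 0.5 capsaicin and compound for 10 min at room temperature, lysed in 0.3% SDS, and scintillation-counted. IC50 = 50% reduction of capsaicin response.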

Chain of Transient receptor potential cation channel subfamily V member 1 (O35433 whole entry): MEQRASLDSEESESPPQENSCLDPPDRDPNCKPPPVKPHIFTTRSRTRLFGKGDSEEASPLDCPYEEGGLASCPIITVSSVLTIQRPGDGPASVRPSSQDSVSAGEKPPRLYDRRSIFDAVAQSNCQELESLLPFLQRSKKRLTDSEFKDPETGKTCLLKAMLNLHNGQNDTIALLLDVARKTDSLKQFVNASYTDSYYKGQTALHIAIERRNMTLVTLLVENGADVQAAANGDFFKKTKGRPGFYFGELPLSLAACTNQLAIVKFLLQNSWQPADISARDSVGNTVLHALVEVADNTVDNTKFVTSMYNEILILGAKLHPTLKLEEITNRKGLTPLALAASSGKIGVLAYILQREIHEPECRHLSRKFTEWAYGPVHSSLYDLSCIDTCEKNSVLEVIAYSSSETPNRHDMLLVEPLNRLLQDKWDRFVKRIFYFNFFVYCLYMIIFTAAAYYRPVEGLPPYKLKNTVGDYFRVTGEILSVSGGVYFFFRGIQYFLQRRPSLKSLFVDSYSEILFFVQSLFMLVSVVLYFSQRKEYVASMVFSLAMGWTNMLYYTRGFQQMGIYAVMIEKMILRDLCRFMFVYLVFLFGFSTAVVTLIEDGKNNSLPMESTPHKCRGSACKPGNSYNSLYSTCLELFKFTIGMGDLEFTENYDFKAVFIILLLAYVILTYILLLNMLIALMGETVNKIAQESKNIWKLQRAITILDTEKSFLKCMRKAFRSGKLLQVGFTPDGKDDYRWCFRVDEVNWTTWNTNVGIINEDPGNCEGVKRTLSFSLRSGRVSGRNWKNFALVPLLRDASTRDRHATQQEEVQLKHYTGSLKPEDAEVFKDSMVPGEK

| Compound | IC50 |
| --- | --- |
| CC(C)(C)c1ccc(CCC(=S)NCc2ccc(NS(C)(=O)=O)c([N+](=O)[O-])c2)cc1 | 72 nM |
| CC(C)(C)c1ccc(CCC(=S)NCc2ccc(NS(C)(=O)=O)c(C(=O)O)c2)cc1 | 22600 nM |
| Cc1cc(CNC(=S)CCc2ccc(C(C)(C)C)cc2)cc(Cl)c1NS(C)(=O)=O | 80 nM |
| Cc1cc(CNC(=O)CCc2ccc(C(C)(C)C)cc2)cc(C)c1NS(C)(=O)=O | 620 nM |
| CC(C)(C)c1ccc(CCC(=S)NCc2ccc(NS(C)(=O)=O)cc2C(F)(F)F)cc1 | 2400 nM |
| C#Cc1cc(CNC(=S)CCc2ccc(C(C)(C)C)cc2)cc(F)c1NS(C)(=O)=O | 75 nM |
| COC(=O)c1cc(CNC(=S)CCc2ccc(C(C)(C)C)cc2)ccc1NS(C)(=O)=O | 3700 nM |
| C=Cc1cc(CNC(=S)CCc2ccc(C(C)(C)C)cc2)cc(F)c1NS(C)(=O)=O | 32 nM |
| Cc1cc(CNC(=O)CCc2ccc(C(C)(C)C)cc2)cc(Cl)c1NS(C)(=O)=O | 100 nM |
| CC(C)(C)c1ccc(CCC(=O)NCc2cc(F)c(NS(C)(=O)=O)c(C3CC3)c2)cc1 | 360 nM |
| CC(C)(C)c1ccc(CCC(=S)NCc2ccc(NS(C)(=O)=O)cc2Cl)cc1 | 3500 nM |
| CC(C)(C)c1ccc(CCC(=S)NCc2cc(F)c(NS(C)(=O)=O)c(C#N)c2)cc1 | 28 nM |
| CC(C)(C)c1ccc(CCC(=S)NCc2cc(F)c(NS(C)(=O)=O)c(C3CC3)c2)cc1 | 270 nM |
| CC(C)(C)c1ccc(CCC(=S)NCc2ccc(NS(C)(=O)=O)c(C(F)(F)F)c2)cc1 | 940 nM |
| CC(=O)c1cc(CNC(=S)CCc2ccc(C(C)(C)C)cc2)ccc1NS(C)(=O)=O | 1000 nM |
| Cc1cc(CNC(=S)CCc2ccc(C(C)(C)C)cc2)cc(C)c1NS(C)(=O)=O | 2900 nM |

Other lines, results leading:

| IC50 | Compound |
| --- | --- |
| 300 nM | CC(C)(C)c1ccc(CCC(=S)NCc2ccc(NS(C)(=O)=O)c(I)c2)cc1 |
| 55 nM | CC(C)(C)c1ccc(CCC(=S)NCc2ccc(NS(C)(=O)=O)c(C#N)c2)cc1 |
| 40 nM | CC(C)(C)c1ccc(CCC(=S)NCc2ccc(NS(C)(=O)=O)c(F)c2)cc1 |
| 60 nM | Cc1cc(CNC(=S)CCc2ccc(C(C)(C)C)cc2)ccc1NS(C)(=O)=O |
| 96 nM | CC(C)(C)c1ccc(CCC(=S)NCc2ccc(NS(C)(=O)=O)c(Cl)c2)cc1 |
| 240 nM | CCc1cc(CNC(=S)CCc2ccc(C(C)(C)C)cc2)ccc1NS(C)(=O)=O |
| 61 nM | C=Cc1cc(CNC(=S)CCc2ccc(C(C)(C)C)cc2)ccc1NS(C)(=O)=O |
